Source: paper PMC6339461 (Bioorganic & medicinal chemistry letters, 2018)
Entries after “also recorded” stand apart in the source; their conditions may differ.

What was measured:
[1] = solubility in DMSO and buffer; type: physicochemical; conditions: in both DMSO and buffer; compared with hit 7a
[2] = parallel artificial membrane permeability assay; type: in vitro ADME; conditions: for permeability, result in words: PAMPA
HepG2 = experiment: cytotoxicity in HepG2 cells; type: cell-based; conditions: concentrations up to 100 μM
HeLa = experiment: cytotoxicity in HeLa cells; type: cell-based; conditions: concentrations up to 100 μM
TDP2 = target: T1, TDP2 (Danio rerio, UniProt Q5XJA0); experiment: fluorescence-based biochemical assay measuring the catalytic activity of TDP2
T1 sequence (Q5XJA0 121-369): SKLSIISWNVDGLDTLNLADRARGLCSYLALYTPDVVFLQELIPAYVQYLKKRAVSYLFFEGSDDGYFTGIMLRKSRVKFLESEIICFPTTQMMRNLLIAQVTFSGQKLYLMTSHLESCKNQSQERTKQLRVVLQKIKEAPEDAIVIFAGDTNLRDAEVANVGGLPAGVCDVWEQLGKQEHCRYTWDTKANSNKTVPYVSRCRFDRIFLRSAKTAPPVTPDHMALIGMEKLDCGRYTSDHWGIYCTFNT
Summary of the method: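 TDP2 catalytic activity measured with a fluorescence read-out. IC50 values are the mean of three independent experiments, each run in triplicate.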

SMILES	permeability, result in words [2]	cytotoxicity in HepG2, result in words (HepG2)	cytotoxicity in HeLa, result in words (HeLa)	further results
O=C(Nc1nc2cc(-c3ccccc3)ccn2n1)c1cccc([N+](=O)[O-])c1 [Compound 17a]	–	–	–	solubility profile, result in words [1]: better solubility profile
O=C(Nc1nc2cc(-c3ccccc3)ccn2n1)c1cccc(Cl)c1 [Compound 17e]	borderline Pe value; also recorded: good cellular permeability	no cytotoxicity	no cytotoxicity	Pe value, times higher than that of 1 ([2]; relative to 1): about 10 times; permeability in PAMPA, fold higher than the hit compound ([2]; relative to hit compound): 6 fold
O=C(Nc1nc2cc(-c3ccccc3)ccn2n1)c1ccc(F)cc1Cl [Compound 17o]	–	–	–	TDP2 inhibition, result in words (TDP2): further reduced activity
O=C(Nc1nc2cc(-c3cccnc3)ccn2n1)c1cccc(Cl)c1 [Compound 17z]	good cellular permeability; also recorded: excellent cell permeability	no cytotoxicity	no cytotoxicity	fold increase in permeability versus 17e ([2]; relative to 17e): 7 fold
